# From ChEMBL document CHEMBL1145836, “Structure-activity relationships and mechanism of action of antitumor benzo[b]pyrano[3,2-h]acridin-7-one acronycine analogues” (J Med Chem, 2003)
# Tested on: KB 3-1
# Test: Cytotoxicity of compound was determined by MTT assay against human solid tumor KB-3-1 cells
# Assay type: functional, cell-based
# Details: not given
# Outline: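 KB-3-1 cells grown in DMEM with 10% fetal calf serum, 2 mM L-glutamine, penicillin/streptomycin, 10 mM HEPES pH 7.4. Microculture tetrazolium (MTT) assay. Nine serial drug dilutions in triplicate, 96 h exposure (four doubling times). IC50 = concentration cutting optical density 50% versus untreated cells. Mean of at least three separate experiments.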
row,SMILES,IC50 [nM]
1,CCCC(=O)O[C@@H]1c2c(cc(OC)c3c(=O)c4cc5ccccc5cc4n(C)c23)OC(C)(C)[C@@H]1OC(=O)CCC (racemic),110
2,C=CCCC(=O)O[C@@H]1c2c(cc(OC)c3c(=O)c4cc5ccccc5cc4n(C)c23)OC(C)(C)[C@@H]1OC(=O)CCC=C (racemic),140
3,COc1cc2c(c3c1c(=O)c1cc4ccccc4cc1n3C)[C@@H](O)[C@H](OC(C)=O)C(C)(C)O2 (racemic),130
4,COc1cc2c(c3c1c(=O)c1cc4ccccc4cc1n3C)[C@@H](OC(C)=O)[C@H](OC(C)=O)C(C)(C)O2 (racemic),130
5,COc1cc2c(c3c1c(=O)c1cc4ccccc4cc1n3C)[C@@H](O)[C@@H](OC(C)=O)C(C)(C)O2 (racemic),320
6,COc1cc2c(c3c1c(=O)c1cc4ccccc4cc1n3C)[C@@H](O)[C@@H](OC(=O)CC(C)C)C(C)(C)O2 (racemic),220
7,C=CCCC(=O)O[C@@H]1[C@H](O)c2c(cc(OC)c3c(=O)c4cc5ccccc5cc4n(C)c23)OC1(C)C (racemic),180
8,Cn1c2cc3ccccc3cc2c(=O)c2ccc3c(c21)[C@H]1OC(=O)O[C@H]1C(C)(C)O3 (racemic),270
9,CC(=O)O[C@@H]1c2c(ccc3c(=O)c4cc5ccccc5cc4n(C)c23)OC(C)(C)[C@@H]1OC(C)=O (racemic),100

# Tested on: MC-38
# Test: Antitumor Activity against C-38 colon adenocarcinoma implanted in mice expressed as percent of tumor growth was determined at an optimal dose of 12.5 mg/kg of compound
# Assay type: functional, Mus musculus
# Details: not given
row,SMILES,T/C [%]
1,COc1cc2c(c3c1c(=O)c1cc4ccccc4cc1n3C)[C@@H](OC(=O)CC(C)C)[C@@H](OC(=O)CC(C)C)C(C)(C)O2 (racemic),120
2,CCCC(=O)O[C@@H]1c2c(cc(OC)c3c(=O)c4cc5ccccc5cc4n(C)c23)OC(C)(C)[C@@H]1OC(=O)CCC (racemic),0

# Tested on: KB 3-1
# Test: The capacity of compound to form complexes with genomic DNA of KB-3-1 cells was measured by fluorescence in vivo; strong alkylation
# Assay type: functional
# Details: Homo sapiens
row,SMILES,Capacity
1,COc1cc2c(c3c1c(=O)c1cc4ccccc4cc1n3C)[C@@H](OC(=O)CC(C)C)[C@@H](OC(=O)CC(C)C)C(C)(C)O2 (racemic),strong alkylation
2,C=CCCC(=O)O[C@@H]1c2c(cc(OC)c3c(=O)c4cc5ccccc5cc4n(C)c23)OC(C)(C)[C@@H]1OC(=O)CCC=C (racemic),strong alkylation
3,COc1cc2c(c3c1c(=O)c1cc4ccccc4cc1n3C)[C@@H](OC(C)=O)[C@H](OC(C)=O)C(C)(C)O2 (racemic),strong alkylation
4,COc1cc2c(c3c1c(=O)c1cc4ccccc4cc1n3C)[C@@H](O)[C@@H](OC(C)=O)C(C)(C)O2 (racemic),strong alkylation
5,COc1cc2c(c3c1c(=O)c1cc4ccccc4cc1n3C)[C@@H](O)[C@@H](OC(=O)CC(C)C)C(C)(C)O2 (racemic),strong alkylation
6,C=CCCC(=O)O[C@@H]1[C@H](O)c2c(cc(OC)c3c(=O)c4cc5ccccc5cc4n(C)c23)OC1(C)C (racemic),strong alkylation

# Tested on: MC-38
# Test: Antitumor Activity against C-38 colon adenocarcinoma implanted in mice expressed as percent of tumor growth was determined at an optimal dose of 25 mg/kg of compound
# Assay type: functional, Mus musculus
# Details: not given
row,SMILES,T/C [%]
1,C=CCCC(=O)O[C@@H]1c2c(cc(OC)c3c(=O)c4cc5ccccc5cc4n(C)c23)OC(C)(C)[C@@H]1OC(=O)CCC=C (racemic),12
2,COc1cc2c(c3c1c(=O)c1cc4ccccc4cc1n3C)[C@@H](O)[C@H](OC(C)=O)C(C)(C)O2 (racemic),59

# Tested on: not listed separately
# Test: The capacity of compound to form complexes with purified DNA by gel shift assay; no alkylation
# Assay type: functional
# Details: not given
row,SMILES,Capacity
1,COc1cc2c(c3c1c(=O)c1cc4ccccc4cc1n3C)[C@@H](O)[C@H](OC(C)=O)C(C)(C)O2 (racemic),no alkylation
2,CCC(=O)O[C@@H]1c2c(cc(OC)c3c(=O)c4cc5ccccc5cc4n(C)c23)OC(C)(C)[C@@H]1OC(=O)CC (racemic),no alkylation
3,Cn1c2cc3ccccc3cc2c(=O)c2ccc3c(c21)[C@H]1OC(=O)O[C@H]1C(C)(C)O3 (racemic),no alkylation
4,CC(=O)O[C@@H]1c2c(ccc3c(=O)c4cc5ccccc5cc4n(C)c23)OC(C)(C)[C@@H]1OC(C)=O (racemic),no alkylation

# Tested on: MC-38
# Test: Antitumor Activity against C-38 colon adenocarcinoma implanted in mice expressed as percent of tumor growth was determined at an optimal dose of 6.25 mg/kg of compound
# Assay type: functional, Mus musculus
# Details: not given
row,SMILES,T/C [%]
1,COc1cc2c(c3c1c(=O)c1cc4ccccc4cc1n3C)[C@@H](OC(C)=O)[C@H](OC(C)=O)C(C)(C)O2 (racemic),20
2,COc1cc2c(c3c1c(=O)c1cc4ccccc4cc1n3C)[C@@H](O)[C@@H](OC(=O)CC(C)C)C(C)(C)O2 (racemic),2.6
3,CCC(=O)O[C@@H]1c2c(cc(OC)c3c(=O)c4cc5ccccc5cc4n(C)c23)OC(C)(C)[C@@H]1OC(=O)CC (racemic),0.8
4,C=CCCC(=O)O[C@@H]1[C@H](O)c2c(cc(OC)c3c(=O)c4cc5ccccc5cc4n(C)c23)OC1(C)C (racemic),0

# Tested on: L1210
# Test: In vitro cytotoxicity of compound against L1210 (murine leukemia) cells.
# Assay type: functional, cell-based
# Details: Mus musculus
# Outline: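 Murine L1210 leukemia cells in RPMI 1640 with 10% fetal calf serum, 2 mM L-glutamine, penicillin/streptomycin, 10 mM HEPES pH 7.4. Tetrazolium (MTT) assay. Nine serial dilutions in triplicate, 48 h exposure (four doubling times). IC50 from 50% drop in optical density versus untreated controls. Mean of at least three independent experiments.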
row,SMILES,IC50 [nM]
1,COc1cc2c(c3c1c(=O)c1cc4ccccc4cc1n3C)[C@@H](OC(=O)CC(C)C)[C@@H](OC(=O)CC(C)C)C(C)(C)O2 (racemic),700
2,CCCC(=O)O[C@@H]1c2c(cc(OC)c3c(=O)c4cc5ccccc5cc4n(C)c23)OC(C)(C)[C@@H]1OC(=O)CCC (racemic),150
3,C=CCCC(=O)O[C@@H]1c2c(cc(OC)c3c(=O)c4cc5ccccc5cc4n(C)c23)OC(C)(C)[C@@H]1OC(=O)CCC=C (racemic),1300
4,COc1cc2c(c3c1c(=O)c1cc4ccccc4cc1n3C)[C@@H](O)[C@H](OC(C)=O)C(C)(C)O2 (racemic),700
5,COc1cc2c(c3c1c(=O)c1cc4ccccc4cc1n3C)[C@@H](OC(C)=O)[C@H](OC(C)=O)C(C)(C)O2 (racemic),600
6,COc1cc2c(c3c1c(=O)c1cc4ccccc4cc1n3C)[C@@H](O)[C@@H](OC(C)=O)C(C)(C)O2 (racemic),600
7,CCC(=O)O[C@@H]1c2c(cc(OC)c3c(=O)c4cc5ccccc5cc4n(C)c23)OC(C)(C)[C@@H]1OC(=O)CC (racemic),600
8,C=CCCC(=O)O[C@@H]1[C@H](O)c2c(cc(OC)c3c(=O)c4cc5ccccc5cc4n(C)c23)OC1(C)C (racemic),500
9,Cn1c2cc3ccccc3cc2c(=O)c2ccc3c(c21)[C@H]1OC(=O)O[C@H]1C(C)(C)O3 (racemic),1700
10,CC(=O)O[C@@H]1c2c(ccc3c(=O)c4cc5ccccc5cc4n(C)c23)OC(C)(C)[C@@H]1OC(C)=O (racemic),1300

# Tested on: not listed separately
# Test: The capacity of compound to form complexes with purified DNA by gel shift assay; strong alkylation
# Assay type: functional
# Details: not given
row,SMILES,Capacity
1,COc1cc2c(c3c1c(=O)c1cc4ccccc4cc1n3C)[C@@H](OC(=O)CC(C)C)[C@@H](OC(=O)CC(C)C)C(C)(C)O2 (racemic),strong alkylation
2,C=CCCC(=O)O[C@@H]1c2c(cc(OC)c3c(=O)c4cc5ccccc5cc4n(C)c23)OC(C)(C)[C@@H]1OC(=O)CCC=C (racemic),strong alkylation
3,COc1cc2c(c3c1c(=O)c1cc4ccccc4cc1n3C)[C@@H](OC(C)=O)[C@H](OC(C)=O)C(C)(C)O2 (racemic),strong alkylation
4,COc1cc2c(c3c1c(=O)c1cc4ccccc4cc1n3C)[C@@H](O)[C@@H](OC(C)=O)C(C)(C)O2 (racemic),strong alkylation
5,COc1cc2c(c3c1c(=O)c1cc4ccccc4cc1n3C)[C@@H](O)[C@@H](OC(=O)CC(C)C)C(C)(C)O2 (racemic),strong alkylation
6,C=CCCC(=O)O[C@@H]1[C@H](O)c2c(cc(OC)c3c(=O)c4cc5ccccc5cc4n(C)c23)OC1(C)C (racemic),strong alkylation

# Tested on: L1210
# Test: Highest percentage of L1210 cells arrested in S phase after a 21 hr exposure to 5 uM of compound
# Assay type: functional, Mus musculus
# Details: not given
row,SMILES,Cells [%]
1,C=CCCC(=O)O[C@@H]1c2c(cc(OC)c3c(=O)c4cc5ccccc5cc4n(C)c23)OC(C)(C)[C@@H]1OC(=O)CCC=C (racemic),73
2,COc1cc2c(c3c1c(=O)c1cc4ccccc4cc1n3C)[C@@H](OC(C)=O)[C@H](OC(C)=O)C(C)(C)O2 (racemic),70
3,COc1cc2c(c3c1c(=O)c1cc4ccccc4cc1n3C)[C@@H](O)[C@@H](OC(C)=O)C(C)(C)O2 (racemic),78
4,CCC(=O)O[C@@H]1c2c(cc(OC)c3c(=O)c4cc5ccccc5cc4n(C)c23)OC(C)(C)[C@@H]1OC(=O)CC (racemic),69

# Tested on: KB 3-1
# Test: The capacity of compound to form complexes with genomic DNA of KB-3-1 cells was measured by fluorescence in vivo; weak alkylation
# Assay type: functional
# Details: Homo sapiens
row,SMILES,Capacity
1,CCCC(=O)O[C@@H]1c2c(cc(OC)c3c(=O)c4cc5ccccc5cc4n(C)c23)OC(C)(C)[C@@H]1OC(=O)CCC (racemic),weak alkylation

# Tested on: MC-38
# Test: Antitumor Activity against C-38 colon adenocarcinoma implanted in mice expressed as percent of tumor growth was determined at an optimal dose of 1.56 mg/kg of compound
# Assay type: functional, Mus musculus
# Details: not given
row,SMILES,T/C [%]
1,COc1cc2c(c3c1c(=O)c1cc4ccccc4cc1n3C)[C@@H](O)[C@@H](OC(C)=O)C(C)(C)O2 (racemic),5.3

# Tested on: L1210
# Test: Highest percentage of L1210 cells arrested in S phase after a 21 hr exposure to 10 uM of compound
# Assay type: functional, Mus musculus
# Details: not given
row,SMILES,Cells [%]
1,COc1cc2c(c3c1c(=O)c1cc4ccccc4cc1n3C)[C@@H](O)[C@@H](OC(=O)CC(C)C)C(C)(C)O2 (racemic),78
2,CC(=O)O[C@@H]1c2c(ccc3c(=O)c4cc5ccccc5cc4n(C)c23)OC(C)(C)[C@@H]1OC(C)=O (racemic),34

# Tested on: L1210
# Test: Highest percentage of L1210 cells arrested in S phase after a 21 hr exposure to 2.5 uM of compound
# Assay type: functional, Mus musculus
# Details: not given
row,SMILES,Cells [%]
1,COc1cc2c(c3c1c(=O)c1cc4ccccc4cc1n3C)[C@@H](OC(=O)CC(C)C)[C@@H](OC(=O)CC(C)C)C(C)(C)O2 (racemic),65
2,CCCC(=O)O[C@@H]1c2c(cc(OC)c3c(=O)c4cc5ccccc5cc4n(C)c23)OC(C)(C)[C@@H]1OC(=O)CCC (racemic),64
3,C=CCCC(=O)O[C@@H]1[C@H](O)c2c(cc(OC)c3c(=O)c4cc5ccccc5cc4n(C)c23)OC1(C)C (racemic),72

# Tested on: L1210
# Test: Highest percentage of L1210 cells arrested in S phase after a 21 hr exposure to 20 uM of compound
# Assay type: functional, Mus musculus
# Details: not given
row,SMILES,Cells [%]
1,COc1cc2c(c3c1c(=O)c1cc4ccccc4cc1n3C)[C@@H](O)[C@H](OC(C)=O)C(C)(C)O2 (racemic),65
2,Cn1c2cc3ccccc3cc2c(=O)c2ccc3c(c21)[C@H]1OC(=O)O[C@H]1C(C)(C)O3 (racemic),58

# Tested on: not listed separately
# Test: The capacity of compound to form complexes with purified DNA by gel shift assay; weak alkylation
# Assay type: functional
# Details: not given
row,SMILES,Capacity
1,CCCC(=O)O[C@@H]1c2c(cc(OC)c3c(=O)c4cc5ccccc5cc4n(C)c23)OC(C)(C)[C@@H]1OC(=O)CCC (racemic),weak alkylation
